According to PMC4263960 (Pediatric blood & cancer, 2013):

How the values were obtained:
[1] = system: Rh10 ALV rhabdomyosarcoma xenograft; test: PPTP in vivo xenograft testing, Rh10; set-up: species or system mice
RD cell line = test: DIMSCAN in vitro cytotoxicity testing, RD; assay type: cell-based
Method in brief: (§1)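 Test compound incubated with cells of a 24-line pediatric cancer panel for 96 h at 0.1 nM to 1 μM, then assessed by DIMSCAN. Relative IC50 (rIC50) derived per line. Panel comparison value is the panel rIC50 divided by the rIC50 of each cell line.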

CHLA258 Ewing xenograft = test: PPTP in vivo xenograft testing, CHLA258; set-up: species or system mice
NALM-6 cell line = test: DIMSCAN in vitro cytotoxicity testing, NALM-6; assay type: cell-based
Method in brief: as §1

[2] = system: BT-39 glioblastoma xenograft; test: PPTP in vivo xenograft testing, BT-39; set-up: species or system mice
[3] = system: PPTP solid tumor xenografts; test: PPTP in vivo testing, solid tumor xenograft panels summary; set-up: species or system mice
[4] = system: ALL-31 tertiary T-cell ALL xenograft; test: PPTP in vivo xenograft testing, ALL-31; set-up: species or system mice
[5] = system: NB-1771 neuroblastoma xenograft; test: PPTP in vivo xenograft testing, NB-1771; set-up: species or system mice
Kasumi-1 cell line = test: DIMSCAN in vitro cytotoxicity testing, Kasumi-1; assay type: cell-based
Method in brief: as §1

KT-10 Wilms xenograft = test: PPTP in vivo xenograft testing, KT-10; set-up: species or system mice; settings: 1 mg/kg IP
[6] = 1 mg/kg IP Q4Dx3 repeated at Day 21

Q: How did the EFS activity ([1]; 1 mg/kg IP) turn out when `C=C1C[C@@H]2CC[C@@]34C[C@H]5O[C@H]6[C@@H](O3)[C@H]3O[C@H](CC[C@@H]3O[C@H]6[C@H]5O4)CC(=O)C[C@@H]3[C@@H](OC)[C@@H](C[C@H](O)CN)O[C@H]3C[C@H]3O[C@@H](CC[C@@H]1O2)C[C@@H](C)C3=C` [Eribulin] was run?
A: High (High activity requires: (a) an EFS T/C >2; (b) a significant difference in EFS distributions, and (c) a net reduction in median tumor volume for animals in the treated group at the end of treatment as compared to at treatment initiation)

Q: What about the Response activity ([1]; 1 mg/kg IP) of the same compound?
A: High (A high level of activity is indicated by a score of 6 or more)

Q: And the T/C volume activity ([1]; 1 mg/kg IP)?
A: High (High activity = T/C ≤0.15)

Q: What about the “EFS T/C” value [1, 6] of the same compound?
A: >3.8

Q: And the “Median final RTV (CD45%)” value [1, 6]?
A: 0.0

Q: And the “Tumor volume T/C” value ([1]; 1 mg/kg IP, Day 21 or earlier)?
A: 0.08

Q: And the “Panel rIC50/Line rIC50” value (RD cell line)?
A: 1.92

Q: What about the Relative in/out% (RD cell line) of the same compound?
A: −18%

Q: And the “Ymin % (observed)” value (RD cell line)?
A: 4.49%

Q: What about the IC50 (RD cell line; Homo sapiens, 96 h, read-out: rIC50) of the same compound?
A: 0.14 nM

Q: What about the EFS activity (CHLA258 Ewing xenograft; 1 mg/kg IP) of the same compound?
A: High (High activity requires: (a) an EFS T/C >2; (b) a significant difference in EFS distributions, and (c) a net reduction in median tumor volume for animals in the treated group at the end of treatment as compared to at treatment initiation)

Q: And the Response activity (CHLA258 Ewing xenograft; 1 mg/kg IP)?
A: High (A high level of activity is indicated by a score of 6 or more)

Q: And the T/C volume activity (CHLA258 Ewing xenograft; 1 mg/kg IP)?
A: High (High activity = T/C ≤0.15)

Q: What about the “EFS T/C” value (CHLA258 Ewing xenograft; [6]) of the same compound?
A: >4.2

Q: And the “Median final RTV (CD45%)” value (CHLA258 Ewing xenograft; [6])?
A: 0.0

Q: What about the “Tumor volume T/C” value (CHLA258 Ewing xenograft; 1 mg/kg IP, Day 21 or earlier) of the same compound?
A: 0.01

Q: And the IC50 (NALM-6 cell line; Homo sapiens, NALM-6, 96 h, read-out: rIC50)?
A: 0.59 nM

Q: And the “Panel rIC50/Line rIC50” value (NALM-6 cell line; NALM-6)?
A: 0.46

Q: And the Relative in/out% (NALM-6 cell line; NALM-6)?
A: −99%

Q: And the “Ymin % (observed)” value (NALM-6 cell line; NALM-6)?
A: 0.03%

Q: And the EFS activity ([2]; 1 mg/kg IP)?
A: High (High activity requires: (a) an EFS T/C >2; (b) a significant difference in EFS distributions, and (c) a net reduction in median tumor volume for animals in the treated group at the end of treatment as compared to at treatment initiation)

Q: And the Response activity ([2]; 1 mg/kg IP)?
A: Int (intermediate activity by a score of ≥2 but <6)

Q: What about the T/C volume activity ([2]; 1 mg/kg IP) of the same compound?
A: Low (Low activity = T/C >0.45)

Q: And the “EFS T/C” value [2, 6]?
A: >3.6

Q: What about the “Median final RTV (CD45%)” value [2, 6] of the same compound?
A: 0.5

Q: What about the “Tumor volume T/C” value ([2]; 1 mg/kg IP, Day 21 or earlier) of the same compound?
A: 1.00

Q: What about the “xenografts with CR or maintained CR” value ([3]; Ewing sarcoma xenografts) of the same compound?
A: four of five

Q: And the “xenografts with CR or maintained CR” value ([3]; Ewing sarcoma xenografts, listed as eribulin)?
A: 4 of 5

Q: What about the “xenografts with high EFS T/C activity” value ([3]; evaluable Ewing sarcoma xenografts) of the same compound?
A: three of four

Q: And the “xenografts with high EFS T/C activity” value ([3]; evaluable osteosarcoma xenografts)?
A: three of five

Q: What about the “xenografts with significant difference in EFS distribution compared to control” value ([3]; evaluable solid tumor xenografts, 1 mg/kg) of the same compound?
A: 29 of 35

Q: What about the “xenografts with CR or maintained CR” value ([3]; glioblastoma xenografts) of the same compound?
A: two of four

Q: What about the “xenografts with high EFS T/C activity” value ([3]; glioblastoma xenografts) of the same compound?
A: two of four

Q: What about the “xenografts with CR or maintained CR” value ([3]; osteosarcoma xenografts) of the same compound?
A: three of six

Q: What about the “xenografts with high activity” value ([3]; osteosarcoma xenografts) of the same compound?
A: three

Q: And the “xenografts with CR or maintained CR” value ([3]; rhabdomyosarcoma xenografts)?
A: six of seven

Q: And the “xenografts with MCR” value ([3]; rhabdomyosarcoma xenografts)?
A: 6 of 7

Q: And the “xenografts with high EFS T/C activity” value ([3]; rhabdomyosarcoma xenografts)?
A: six of seven

Q: What about the “lines with high EFS T/C activity” value ([3]; solid tumor models) of the same compound?
A: 17

Q: What about the “lines with intermediate EFS T/C activity” value ([3]; solid tumor models) of the same compound?
A: seven

Q: And the “xenografts with objective response” value ([3]; solid tumor xenografts, 1 mg/kg)?
A: 18 of 35

Q: And the EFS activity ([4]; 1.5 mg/kg IP)?
A: Int (Intermediate activity = criteria (a) and (b) above, but not having a net reduction in median tumor volume for treated animals at the end of the study)

Q: What about the Response activity ([4]; 1.5 mg/kg IP) of the same compound?
A: High (A high level of activity is indicated by a score of 6 or more)

Q: What about the “EFS T/C” value ([4]; 1.5 mg/kg IP Q4Dx3 repeated at Day 21) of the same compound?
A: >3.7

Q: What about the “Median final RTV (CD45%)” value ([4]; CD45%, 1.5 mg/kg IP) of the same compound?
A: 12.9%

Q: And the EFS activity ([5]; 1 mg/kg IP)?
A: Low (Low activity = EFS T/C <2)

Q: And the Response activity ([5]; 1 mg/kg IP)?
A: Int (intermediate activity by a score of ≥2 but <6)

Q: And the T/C volume activity ([5]; 1 mg/kg IP)?
A: Low (Low activity = T/C >0.45)

Q: And the “EFS T/C” value [5, 6]?
A: 2.0

Q: And the “Median final RTV (CD45%)” value [5, 6]?
A: >4

Q: And the Time to event [5, 6]?
A: 14.8

Q: And the “Tumor volume T/C” value ([5]; 1 mg/kg IP, Day 21 or earlier)?
A: 0.56

Q: And the IC50 (Kasumi-1 cell line; Homo sapiens, Kasumi 1, 96 h, read-out: rIC50)?
A: 4.11 nM

Q: What about the “Panel rIC50/Line rIC50” value (Kasumi-1 cell line; Kasumi-1) of the same compound?
A: 0.07

Q: And the Relative in/out% (Kasumi-1 cell line; Kasumi-1)?
A: −86%

Q: And the “Ymin % (observed)” value (Kasumi-1 cell line; Kasumi-1)?
A: 3.92%

Q: What about the EFS activity (KT-10 Wilms xenograft) of the same compound?
A: High (High activity requires: (a) an EFS T/C >2; (b) a significant difference in EFS distributions, and (c) a net reduction in median tumor volume for animals in the treated group at the end of treatment as compared to at treatment initiation)

Q: What about the Response activity (KT-10 Wilms xenograft) of the same compound?
A: High (A high level of activity is indicated by a score of 6 or more)
